Results as given in article PMC3166626 (Nature immunology, 2010).
“Also recorded” adds a separate entry of the source.

Assays:
I-A^g7 = assay: Peptide binding to I-A^g7; design: species or system NOD mouse; details: inhibition of bio-pHEL (11 μM) binding to soluble I-A^g7, pH 5.6, overnight, 21°C, ELISA; average of two experiments (Fig. 6b,c)
Procedure, shortened: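 Soluble I-A^g7 carrying covalently linked pHEL, thrombin-treated to cleave the peptide linker. Diluted in PBS, captured on OX6-coated wells, washed. Bound probe detected with alkaline phosphatase–Extravidin and […]. Controls: mimotope peptide (positive), I-E^k-binding moth cytochrome c peptide (negative). Reported as percent of uninhibited probe binding.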

T cell clone BDC-2.5 = assay: IFN-γ response of T cell clone BDC-2.5; assay type: cell-based, NOD mouse; details: ChgA-derived peptides 5–500 μM; two experiments, single measurements (Fig. 6a,c)
Procedure, shortened: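 Cultures held 2 × 10⁴ BDC-2.5 T cells and 2.5 × 10⁴ NOD peritoneal exudate cells as I-A^g7 APCs. Chromogranin A-derived peptides were added at 5–500 μM. Controls were beta cell tumor membrane preparation, a positive mimotope peptide and an irrelevant moth cytochrome c peptide. IFN-γ was measured by specific ELISA. Two experiments, single measurement per concentration. Stimulatory capacity was calculated relative to the reference peptide.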

BDC T cell clones [1] = assay: In vitro activation of the BDC T cell clones; assay type: cell-based, NOD mouse
Procedure, shortened: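 The three BDC clones (2 × 10⁴ responder cells each) were cultured with 2.5 × 10⁴ NOD peritoneal exudate cells as APCs. Soluble synthetic test peptides were titrated alongside a mimotope peptide and beta cell tumor membrane preparation as the control antigen. IFN-γ (ng/ml) was measured by specific ELISA. At least two separate experiments, single measurement at each peptide concentration.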

BDC T cell clones [2] = details: presented in the context of I-A^g7; cited from earlier work

Row | Substance | Binding to I-A^g7 (I-A^g7) | Stimulatory activity on BDC-2.5 (IFN-γ response) (T cell clone BDC-2.5) | other results
1 | ED9: WD5 extended by the same 4 amino acids at the N-terminus (EDKRWSRMD) | did not bind to I-A^g7 | failed to stimulate BDC-2.5 | –
2 | EE18: WE14 extended by 4 amino acids at the N-terminus (EDKRWSRMDQLAKELTAE) | no effect on I-A^g7 binding | eliminated the BDC-2.5 response | –
3 | RLGLWVRME [pS3] | – | – | Potency in activating the BDC clones relative to WE14 (BDC T cell clones [1]; pS3 vs synthetic WE14): at least 1000 fold
4 | WA8: C-terminal truncation of WE14 (WSRMDQLA) | – | decreasing stimulatory activity | –
5 | WL11: WE14 truncated by 3 C-terminal amino acids (WSRMDQLAKEL) | reduced binding to a level indistinguishable from the negative control peptide | decreasing stimulatory activity | –
6 | WSRMD [WD5] | – | lacked any stimulatory activity | –
7 | WSRMDQLAKELTAE [WE14] | bound to I-A^g7, although not nearly as well as the pS3 mimotope; also recorded: bound I-A^g7 | – | Activation of the BDC T cell clones (BDC T cell clones [1]; in vitro, presented by I-A^g7 APCs): activated the ChgA-specific T cell clones in vitro; also recorded: potently stimulated all three of the BDC clones; also recorded: the clones were activated; Potency relative to beta cell (tumor) antigen preparation (BDC T cell clones [1]; synthetic WE14 vs β-Mem): considerably less potent than the antigen preparation from the beta cell adenoma tumor
8 | insulin: insulin, to which the BDC clones are not responsive | – | – | Response of BDC clones in vitro (BDC T cell clones [2]): not responsive
